We go through 10 compounds from ChEMBL document CHEMBL2390947, “New insight into adenosine receptors selectivity derived from a novel series of [5-substituted-4-phenyl-1,3-thiazol-2-yl] benzamides and furamides” (Eur J Med Chem, 2013).

For orientation: Ki means a dissociation constant, usually derived from enzyme kinetics or from competition with a known ligand.

Sequence of Adenosine receptor A2a (P29274 whole entry): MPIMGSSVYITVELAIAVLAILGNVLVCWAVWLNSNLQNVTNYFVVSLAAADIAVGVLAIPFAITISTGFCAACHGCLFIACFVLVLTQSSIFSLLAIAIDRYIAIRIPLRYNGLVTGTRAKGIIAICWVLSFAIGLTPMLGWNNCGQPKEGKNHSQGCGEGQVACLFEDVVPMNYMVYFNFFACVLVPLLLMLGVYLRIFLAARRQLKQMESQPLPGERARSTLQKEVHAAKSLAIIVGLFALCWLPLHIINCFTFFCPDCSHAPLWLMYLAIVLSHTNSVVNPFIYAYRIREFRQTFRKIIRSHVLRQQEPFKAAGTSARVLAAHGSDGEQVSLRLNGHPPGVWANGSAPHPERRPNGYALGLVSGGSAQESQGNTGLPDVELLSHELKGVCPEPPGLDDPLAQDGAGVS

One assay concerns the target T1, Adenosine receptor A1 (Homo sapiens, UniProt P30542).
T1 sequence (P30542 whole entry): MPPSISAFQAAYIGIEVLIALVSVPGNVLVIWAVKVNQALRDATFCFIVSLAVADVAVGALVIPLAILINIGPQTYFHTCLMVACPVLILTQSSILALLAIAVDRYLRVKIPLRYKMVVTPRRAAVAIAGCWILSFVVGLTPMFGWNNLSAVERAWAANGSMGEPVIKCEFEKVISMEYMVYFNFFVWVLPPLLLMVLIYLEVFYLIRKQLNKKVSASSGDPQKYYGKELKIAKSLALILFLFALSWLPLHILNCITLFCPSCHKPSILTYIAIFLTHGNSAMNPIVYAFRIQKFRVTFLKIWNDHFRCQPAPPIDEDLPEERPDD
Kind of assay: Displacement of [3H]CCPA from human adenosine A1 receptor expressed in CHO cells. It counts as cell-based. The essentials: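 Agonist radioligand competition on membranes from CHO cells stably transfected with human A1 receptor (1000 × g spin to clear debris, crude membranes pelleted at 100,000 × g, stored at -80 °C). Tracer 1 nM [3H]CCPA; non-specific binding defined with 1 mM theophylline. Ki computed from competition curves.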
With `COc1ccc(C(=O)Nc2nc(-c3ccccc3)c(-c3nc(N)c4c(C)c(C)sc4n3)s2)cc1`, the Ki is more than 100 µM.
Same read-out and setting: the value for `COc1ccc(C(=O)Nc2nc(-c3ccccc3)c(-c3nc(N)c4c5c(sc4n3)CCCC5)s2)cc1` was more than 10 µM.
As for `COc1ccc(C(=O)Nc2nc(-c3ccccc3)c(C(=O)c3cccnc3)s2)cc1`, the Ki was more than 10 µM.
`Cc1sc2nc(-c3sc(NC(=O)c4ccccc4)nc3-c3ccccc3)nc(N)c2c1C` returned an inhibitory constant (Ki) of 7.24 µM.
`CN(C)c1nc(N)nc(-c2sc(NC(=O)c3ccccc3)nc2-c2ccccc2)n1` returned a Ki of 0.801 µM.
Compound `Cc1ccc(C(=O)Nc2nc(-c3ccccc3)c(-c3nc(N)c4c5c(sc4n3)CCCC5)s2)cc1` registered a Ki of more than 10 µM.
The compound `Cc1ccc(C(=O)Nc2nc(-c3ccccc3)c(-c3nc(N)c4c(C)c(C)sc4n3)s2)cc1` displayed a Ki of more than 30 µM.
`Cc1sc2nc(-c3sc(NC(=O)c4ccco4)nc3-c3ccccc3)[nH]c(=O)c2c1C` had an inhibition constant Ki of more than 10 µM.
In turn, `COc1ccc(C(=O)Nc2nc(-c3ccccc3)c(-c3nc(N)nc(N(C)C)n3)s2)cc1` displayed a Ki of 10.4 µM.
Same read-out and setting: the figure for `Nc1nc(-c2sc(NC(=O)c3ccco3)nc2-c2ccccc2)nc2sc3c(c12)CCCC3` is more than 10 µM.

Another assay concerns the target Adenosine receptor A2a (Homo sapiens, UniProt P29274). Kind of assay: Displacement of [3H]NECA from human adenosine A2A receptor expressed in CHO cells. Type of assay: cell-based. A digest of the protocol: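 Membranes prepared from stably transfected CHO cells expressing human A2A receptor by two-step centrifugation (1000 × g, then 100,000 × g), frozen and kept at -80 °C. Competition against 30 nM [3H]NECA, with 100 µM R-PIA for non-specific binding. Ki obtained by competition-curve fitting.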
`COc1ccc(C(=O)Nc2nc(-c3ccccc3)c(-c3nc(N)c4c(C)c(C)sc4n3)s2)cc1` registered a Ki of more than 30 µM.
`COc1ccc(C(=O)Nc2nc(-c3ccccc3)c(-c3nc(N)c4c5c(sc4n3)CCCC5)s2)cc1` gave an inhibitory constant (Ki) of more than 10 µM.
Same read-out and setting: the figure for `COc1ccc(C(=O)Nc2nc(-c3ccccc3)c(C(=O)c3cccnc3)s2)cc1` is more than 10 µM; for `Cc1sc2nc(-c3sc(NC(=O)c4ccccc4)nc3-c3ccccc3)nc(N)c2c1C` it is 4.87 µM; for `CN(C)c1nc(N)nc(-c2sc(NC(=O)c3ccccc3)nc2-c2ccccc2)n1` it is 0.327 µM.
Turning to `Cc1ccc(C(=O)Nc2nc(-c3ccccc3)c(-c3nc(N)c4c5c(sc4n3)CCCC5)s2)cc1`, the inhibition constant (Ki) was more than 10 µM.
Compound `Cc1ccc(C(=O)Nc2nc(-c3ccccc3)c(-c3nc(N)c4c(C)c(C)sc4n3)s2)cc1` had a Ki of more than 30 µM.
As to `Cc1sc2nc(-c3sc(NC(=O)c4ccco4)nc3-c3ccccc3)[nH]c(=O)c2c1C`, the Ki was more than 100 µM.
In turn, `COc1ccc(C(=O)Nc2nc(-c3ccccc3)c(-c3nc(N)nc(N(C)C)n3)s2)cc1` yielded a Ki of 2.01 µM.
For the compound `Nc1nc(-c2sc(NC(=O)c3ccco3)nc2-c2ccccc2)nc2sc3c(c12)CCCC3`, the affinity corresponds to a Ki of 14.4 µM.

The target of another assay is T2, Adenosine receptor A2b (Homo sapiens, UniProt P29275).
T2 sequence (P29275 whole entry): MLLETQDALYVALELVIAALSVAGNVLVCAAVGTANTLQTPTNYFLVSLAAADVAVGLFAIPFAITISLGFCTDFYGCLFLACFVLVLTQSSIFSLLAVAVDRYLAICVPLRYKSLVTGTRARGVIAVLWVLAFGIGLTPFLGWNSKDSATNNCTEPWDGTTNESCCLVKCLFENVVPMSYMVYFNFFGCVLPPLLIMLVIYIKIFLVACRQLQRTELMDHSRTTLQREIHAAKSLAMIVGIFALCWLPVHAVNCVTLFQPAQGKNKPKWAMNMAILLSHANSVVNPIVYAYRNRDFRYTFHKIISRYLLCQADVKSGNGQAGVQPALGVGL
In words: Antagonist activity at human adenosine A2B receptor expressed in CHO cells assessed as inhibition of NECA-stimulated adenylyl cyclase activity. It counts as functional, cell-based. A digest of the protocol:
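Affinity at human A2B receptor taken from inhibition of NECA-stimulated adenylyl cyclase activity. Membranes from stably transfected CHO cells were obtained by a single high-speed spin of the homogenate, resuspended in 50 mM Tris/HCl pH 7.4 and used at once.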
Regarding `COc1ccc(C(=O)Nc2nc(-c3ccccc3)c(-c3nc(N)c4c(C)c(C)sc4n3)s2)cc1`, the Ki is more than 10 µM.
For the compound `COc1ccc(C(=O)Nc2nc(-c3ccccc3)c(-c3nc(N)c4c5c(sc4n3)CCCC5)s2)cc1`, the Ki was more than 10 µM.
With `COc1ccc(C(=O)Nc2nc(-c3ccccc3)c(C(=O)c3cccnc3)s2)cc1`, the Ki was more than 10 µM.
For the compound `Cc1sc2nc(-c3sc(NC(=O)c4ccccc4)nc3-c3ccccc3)nc(N)c2c1C`, the inhibitory constant (Ki) is more than 10 µM.
With `CN(C)c1nc(N)nc(-c2sc(NC(=O)c3ccccc3)nc2-c2ccccc2)n1`, the Ki is more than 10 µM.
The same measure, in the same setting: the figure for `Cc1ccc(C(=O)Nc2nc(-c3ccccc3)c(-c3nc(N)c4c5c(sc4n3)CCCC5)s2)cc1` is more than 10 µM; for `Cc1ccc(C(=O)Nc2nc(-c3ccccc3)c(-c3nc(N)c4c(C)c(C)sc4n3)s2)cc1` it is more than 10 µM; for `Cc1sc2nc(-c3sc(NC(=O)c4ccco4)nc3-c3ccccc3)[nH]c(=O)c2c1C` it is more than 10 µM.
As to `COc1ccc(C(=O)Nc2nc(-c3ccccc3)c(-c3nc(N)nc(N(C)C)n3)s2)cc1`, the Ki was more than 10 µM.
As to `Nc1nc(-c2sc(NC(=O)c3ccco3)nc2-c2ccccc2)nc2sc3c(c12)CCCC3`, the Ki is more than 10 µM.

For the next assay, the target named is T3, Adenosine receptor A3 (Homo sapiens, UniProt P0DMS8).
T3 sequence (P0DMS8 whole entry): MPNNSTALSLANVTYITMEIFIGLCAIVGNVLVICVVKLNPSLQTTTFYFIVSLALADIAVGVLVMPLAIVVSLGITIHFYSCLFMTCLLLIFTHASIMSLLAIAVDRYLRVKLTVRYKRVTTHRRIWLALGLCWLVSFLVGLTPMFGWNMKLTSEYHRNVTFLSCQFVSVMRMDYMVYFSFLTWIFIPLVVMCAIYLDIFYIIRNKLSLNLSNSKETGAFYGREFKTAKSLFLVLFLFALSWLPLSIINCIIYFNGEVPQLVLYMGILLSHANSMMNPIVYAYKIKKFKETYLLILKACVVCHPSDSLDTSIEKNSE
In words: Displacement of [3H]HEMADO from human adenosine A3 receptor expressed in CHO cells. It counts as cell-based. The essentials:
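Human A3 receptor binding in membranes from stably transfected CHO cells (low-speed then 100,000 × g pellet, stored at -80 °C). Radioligand was the agonist [3H]HEMADO at 1 nM; non-specific binding measured with 100 µM R-PIA. Ki values derived from competition experiments.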
(In a radioligand displacement assay an active substance lowers the binding of a labelled ligand.)
The compound `COc1ccc(C(=O)Nc2nc(-c3ccccc3)c(-c3nc(N)c4c(C)c(C)sc4n3)s2)cc1` showed a Ki of 2470 nM.
`COc1ccc(C(=O)Nc2nc(-c3ccccc3)c(-c3nc(N)c4c5c(sc4n3)CCCC5)s2)cc1`: the Ki was more than 10000 nM.
Compound `COc1ccc(C(=O)Nc2nc(-c3ccccc3)c(C(=O)c3cccnc3)s2)cc1` showed a Ki of more than 10000 nM.
The same measure, in the same setting: the figure for `Cc1sc2nc(-c3sc(NC(=O)c4ccccc4)nc3-c3ccccc3)nc(N)c2c1C` is 676 nM.
As to `CN(C)c1nc(N)nc(-c2sc(NC(=O)c3ccccc3)nc2-c2ccccc2)n1`, the Ki stood at 567 nM.
Same read-out and setting: the value for `Cc1ccc(C(=O)Nc2nc(-c3ccccc3)c(-c3nc(N)c4c5c(sc4n3)CCCC5)s2)cc1` was more than 10000 nM; that for `Cc1ccc(C(=O)Nc2nc(-c3ccccc3)c(-c3nc(N)c4c(C)c(C)sc4n3)s2)cc1` was 1380 nM; that for `Cc1sc2nc(-c3sc(NC(=O)c4ccco4)nc3-c3ccccc3)[nH]c(=O)c2c1C` was more than 10000 nM.
In the case of `COc1ccc(C(=O)Nc2nc(-c3ccccc3)c(-c3nc(N)nc(N(C)C)n3)s2)cc1`, the affinity corresponds to a Ki of 2640 nM.
Turning to `Nc1nc(-c2sc(NC(=O)c3ccco3)nc2-c2ccccc2)nc2sc3c(c12)CCCC3`, affinity was put at a Ki of 36600 nM.
